Measurements: ChEMBL document CHEMBL1821590, “Novel dihydropyrimidines and its pyrazole derivatives: synthesis and pharmacological screening” (Eur J Med Chem, 2011)
Values after ≈ are worked out from the molar mass of the structure shown.

Assays:
Assay type in all cases: functional
[1] = Antiinflammatory activity assessed as inhibition of albumin denaturation at 100 ug/ml by UV-visible spectrophotometry
Method in brief: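 Compounds dissolved in minimal DMF, diluted in PBS pH 7.4 (final DMF <2.5%). 1 mL test solution (100 µg/mL) plus 1 mL 1% albumin in PBS, 15 min at 27 ± 1 °C, then heated 10 min at 60 ± 1 °C. After cooling, turbidity read at 660 nm. % inhibition = [(Vt/Vc) − 1] × 100 against a no-drug control. Triplicate, averaged. Diclofenac standard.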

[2] = test system: Escherichia coli; assay: Antimicrobial activity against Escherichia coli at 100 ug/ml by agar plate diffusion technique; conditions: read-out: IZ
Method in brief: (§1)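 Agar plate diffusion against E. coli, P. aeruginosa, S. aureus and B. subtilis, with compounds at 25, 50 and 100 µg/mL. Streptomycin as standard.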

[3] = test system: Aspergillus niger; assay: Antimicrobial activity against Aspergillus niger at 100 ug/ml by paper disc method; conditions: read-out: IZ
Method in brief: (§2)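 Paper disc method against A. niger and C. albicans, with compounds at 25, 50 and 100 µg/mL. Amphotericin-B as standard.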

[4] = test system: Bacillus subtilis; assay: Antimicrobial activity against Bacillus subtilis at 50 ug/ml by agar plate diffusion technique; conditions: read-out: IZ; method in brief: as §1
[5] = test system: Escherichia coli; assay: Antimicrobial activity against Escherichia coli at 25 ug/ml by agar plate diffusion technique; conditions: read-out: IZ; method in brief: as §1
[6] = test system: Candida albicans; assay: Antimicrobial activity against Candida albicans at 50 ug/ml by paper disc method; conditions: read-out: IZ; method in brief: as §2
[7] = test system: Metaphire posthuma; assay: Anthelmintic activity against Pheretima posthuma assessed as time taken for parasite death at 0.2% w/v
Method in brief: (§3)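 Earthworms (Pheretima posthuma, spelled Perituma posthuma in text) exposed to test compounds at 0.1, 0.2 and 0.5% w/v. Albendazole served as standard, with an untreated control. Paralysis was recorded as the time until worms became motionless, then time to death was recorded, in minutes. Each value is the mean of three determinations with S.D.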

[8] = test system: Metaphire posthuma; assay: Anthelmintic activity against Pheretima posthuma assessed as time taken for complete parasite paralysis at 0.2% w/v
Method in brief: (§4)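 Earthworms (Pheretima posthuma) exposed to test solutions at 0.1, 0.2 and 0.5% w/v; time in minutes to complete paralysis (worms motionless) recorded. Albendazole as standard. Mean of three determinations ± S.D.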

[9] = test system: Candida albicans; assay: Antimicrobial activity against Candida albicans at 25 ug/ml by paper disc method; conditions: read-out: IZ; method in brief: as §2
[10] = test system: Metaphire posthuma; assay: Anthelmintic activity against Pheretima posthuma assessed as time taken for parasite death at 0.5% w/v; method in brief: as §3
[11] = test system: Staphylococcus aureus; assay: Antimicrobial activity against Staphylococcus aureus at 25 ug/ml by agar plate diffusion technique; conditions: read-out: IZ; method in brief: as §1
[12] = test system: Aspergillus niger; assay: Antimicrobial activity against Aspergillus niger at 50 ug/ml by paper disc method; conditions: read-out: IZ; method in brief: as §2
[13] = test system: Aspergillus niger; assay: Antimicrobial activity against Aspergillus niger at 25 ug/ml by paper disc method; conditions: read-out: IZ; method in brief: as §2
[14] = Antioxidant activity assessed as nitric oxide radical scavenging activity after 150 mins
Method in brief: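 10 mM sodium nitroprusside (4 mL), PBS pH 7.4 (1 mL) and sample or ascorbic acid in DMSO (1 mL, 12.5–100 µg/mL), incubated 150 min at 25 °C. Nitrite detected with sulphanilic acid (5 min) then naphthylethylenediamine (30 min, diffused light). Read at […]. Triplicate. % inhibition = [1 − (Vt/Vc)] × 100. IC50 derived from it.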

[15] = Antioxidant activity assessed as potassium ferricyanide ion reducing power after 20 mins
Method in brief: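 Oyaizu method. Samples or ascorbic acid in DMF (12.5–100 µg/mL) mixed with 0.2 M phosphate buffer pH 6.6 and 1% potassium ferricyanide, 20 min at 50 °C. 10% TCA added, centrifuged. Supernatant mixed with water and 0.1% FeCl3, read at 700 nm. % = [(Vt/Vc) − 1] × 100. IC50 derived.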

[16] = test system: Pseudomonas aeruginosa; assay: Antimicrobial activity against Pseudomonas aeruginosa at 100 ug/ml by agar plate diffusion technique; conditions: read-out: IZ; method in brief: as §1
[17] = test system: Staphylococcus aureus; assay: Antimicrobial activity against Staphylococcus aureus at 100 ug/ml by agar plate diffusion technique; conditions: read-out: IZ; method in brief: as §1
[18] = test system: Bacillus subtilis; assay: Antimicrobial activity against Bacillus subtilis at 100 ug/ml by agar plate diffusion technique; conditions: read-out: IZ; method in brief: as §1
[19] = test system: Metaphire posthuma; assay: Anthelmintic activity against Pheretima posthuma assessed as time taken for complete parasite paralysis at 0.5% w/v; method in brief: as §4
[20] = test system: Metaphire posthuma; assay: Anthelmintic activity against Pheretima posthuma assessed as time taken for complete parasite paralysis at 0.1% w/v; method in brief: as §4
[21] = test system: Candida albicans; assay: Antimicrobial activity against Candida albicans at 100 ug/ml by paper disc method; conditions: read-out: IZ; method in brief: as §2
[22] = Antioxidant activity assessed as inhibition of lipid peroxidation using egg lecithin liposomes incubated for 1 hr
Method in brief: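 Egg lecithin (3 mg/mL, phosphate buffer pH 7.4) sonicated 10 min to form liposomes. Sample or ascorbic acid (12.5–100 µg/mL) added. Peroxidation induced with FeCl3 and L-ascorbic acid, 1 h at 37 °C. Stopped with HCl/TCA/TBA/BHA, boiled 15 min, centrifuged, supernatant read at 532 nm. Triplicate. % inhibition vs control. IC50 derived.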

[23] = test system: Escherichia coli; assay: Antimicrobial activity against Escherichia coli at 50 ug/ml by agar plate diffusion technique; conditions: read-out: IZ; method in brief: as §1
[24] = test system: Pseudomonas aeruginosa; assay: Antimicrobial activity against Pseudomonas aeruginosa at 25 ug/ml by agar plate diffusion technique; conditions: read-out: IZ; method in brief: as §1
[25] = test system: Metaphire posthuma; assay: Anthelmintic activity against Pheretima posthuma assessed as time taken for parasite death at 0.1% w/v; method in brief: as §3
[26] = test system: Bacillus subtilis; assay: Antimicrobial activity against Bacillus subtilis at 25 ug/ml by agar plate diffusion technique; conditions: read-out: IZ; method in brief: as §1
[27] = test system: Staphylococcus aureus; assay: Antimicrobial activity against Staphylococcus aureus at 50 ug/ml by agar plate diffusion technique; conditions: read-out: IZ; method in brief: as §1
[28] = test system: Pseudomonas aeruginosa; assay: Antimicrobial activity against Pseudomonas aeruginosa at 50 ug/ml by agar plate diffusion technique; conditions: read-out: IZ; method in brief: as §1
[29] = Antioxidant activity assessed as hydrogen peroxide scavenging activity after 10 mins
Method in brief: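 H2O2 (20 mM) in PBS pH 7.4. 1 mL of sample or ascorbic acid in methanol (12.5–100 µg/mL) added to 2 mL H2O2 solution. A230 read after 10 min. % inhibition = [1 − (Vt/Vc)] × 100. Triplicate, averaged. IC50 derived from % inhibition across concentrations.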

| SMILES | inhibition [1] [%] | zone of inhibition at 100 µg/mL [2] [mm] | zone of inhibition at 100 µg/mL [3] [mm] | zone of inhibition at 50 µg/mL [4] [mm] | zone of inhibition at 25 µg/mL [5] [mm] | zone of inhibition at 50 µg/mL [6] [mm] | Time [7] [min] | Time [8] [min] | zone of inhibition at 25 µg/mL [9] [mm] | Time [10] [min] | zone of inhibition at 25 µg/mL [11] [mm] | zone of inhibition at 50 µg/mL [12] [mm] | zone of inhibition at 25 µg/mL [13] [mm] | IC50 [14] [µg/mL] | IC50 [15] [µg/mL] | zone of inhibition at 100 µg/mL [16] [mm] | zone of inhibition at 100 µg/mL [17] [mm] | zone of inhibition at 100 µg/mL [18] [mm] | Time [19] [min] | Time [20] [min] | also measured |
| --- | --- | --- | --- | --- | --- | --- | --- | --- | --- | --- | --- | --- | --- | --- | --- | --- | --- | --- | --- | --- | --- |
| CCOC(=O)c1cnn(-c2nc(-c3ccccc3F)c(C#N)c(=O)n2C)c1N | 48.9 | 27.5 | 21.2 | 19.3 | 15.1 | 15.2 | 80.74 | 68.48 | 12 | 60.77 | 15.8 | 14.1 | 11.9 | 87 (≈ 228 µM) | 69 (≈ 180 µM) | 26.2 | 26.7 | 28 | 48.38 | 70.67 | zone of inhibition at 100 µg/mL [21]: 21.2 mm; IC50 [22]: 94 µg/mL (≈ 246 µM); zone of inhibition at 50 µg/mL [23]: 22.3 mm; zone of inhibition at 25 µg/mL [24]: 12.7 mm; Time [25]: 88.45 min; zone of inhibition at 25 µg/mL [26]: 14.8 mm; zone of inhibition at 50 µg/mL [27]: 20.8 mm; zone of inhibition at 50 µg/mL [28]: 16.1 mm; IC50 [29]: 86 µg/mL (≈ 225 µM) |
| Cn1c(NN)nc(-c2ccccc2O)c(C#N)c1=O | 34.4 | 11.2 | 16.5 | 13.8 | 8.39 | 12.5 | 37.1 | 33.85 | 9.62 | 44.1 | 10.6 | 10.6 | 8.24 | 46 (≈ 179 µM) | 38 (≈ 148 µM) | 13 | 17.7 | 22.2 | 30.13 | 35.42 | zone of inhibition at 100 µg/mL [21]: 17.7 mm; IC50 [22]: 34 µg/mL (≈ 132 µM); zone of inhibition at 50 µg/mL [23]: 9.58 mm; zone of inhibition at 25 µg/mL [24]: 7.27 mm; Time [25]: 50.13 min; zone of inhibition at 25 µg/mL [26]: 9.81 mm; zone of inhibition at 50 µg/mL [27]: 12.2 mm; zone of inhibition at 50 µg/mL [28]: 9.17 mm; IC50 [29]: 30 µg/mL (≈ 117 µM) |
| COc1ccc(-c2nc(SC)n(C)c(=O)c2C#N)cc1 | 21.3 | 8.79 | 18 | 13.1 | 5.08 | 11.2 | 72.67 | 46.56 | 9.33 | 62.21 | 8.76 | 12 | 11.6 | 73 (≈ 254 µM) | 58 (≈ 202 µM) | 9.17 | 14.8 | 19.1 | 42.65 | 54.56 | zone of inhibition at 100 µg/mL [21]: 19.8 mm; IC50 [22]: 53 µg/mL (≈ 184 µM); zone of inhibition at 50 µg/mL [23]: 7.19 mm; zone of inhibition at 25 µg/mL [24]: 6.19 mm; Time [25]: 78.22 min; zone of inhibition at 25 µg/mL [26]: 11.7 mm; zone of inhibition at 50 µg/mL [27]: 12.8 mm; zone of inhibition at 50 µg/mL [28]: 8.84 mm; IC50 [29]: 48 µg/mL (≈ 167 µM) |
| CSc1nc(-c2ccccc2F)c(C#N)c(=O)n1C | 69.3 | 14.2 | 22.7 | 20.2 | 10.9 | 12.1 | 85.73 | 71.4 | 10.8 | 69.54 | 12.2 | 14.9 | 12.7 | 78 (≈ 283 µM) | 61 (≈ 222 µM) | 11.8 | 20.9 | 29.4 | 55.17 | 72.34 | zone of inhibition at 100 µg/mL [21]: 16 mm; IC50 [22]: 58 µg/mL (≈ 211 µM); zone of inhibition at 50 µg/mL [23]: 13.8 mm; zone of inhibition at 25 µg/mL [24]: 9.17 mm; Time [25]: 90.4 min; zone of inhibition at 25 µg/mL [26]: 16.9 mm; zone of inhibition at 50 µg/mL [27]: 15.3 mm; zone of inhibition at 50 µg/mL [28]: 10.4 mm; IC50 [29]: 63 µg/mL (≈ 229 µM) |
| CCOC(=O)c1cnn(-c2nc(-c3ccccc3O)c(C#N)c(=O)n2C)c1N | 54.4 | 24.4 | 18.1 | 14.2 | 13.5 | 14.5 | 49.54 | 40.03 | 10.6 | 47.23 | 12.3 | 12.6 | 9.21 | 64 (≈ 168 µM) | 48 (≈ 126 µM) | 21.1 | 22.8 | 23.1 | 38.52 | 43.09 | zone of inhibition at 100 µg/mL [21]: 15.5 mm; IC50 [22]: 57 µg/mL (≈ 150 µM); zone of inhibition at 50 µg/mL [23]: 17.3 mm; zone of inhibition at 25 µg/mL [24]: 10.2 mm; Time [25]: 55.2 min; zone of inhibition at 25 µg/mL [26]: 13.9 mm; zone of inhibition at 50 µg/mL [27]: 17.4 mm; zone of inhibition at 50 µg/mL [28]: 15 mm; IC50 [29]: 58 µg/mL (≈ 152 µM) |
| CCOC(=O)c1cnn(-c2nc(-c3cccs3)c(C#N)c(=O)n2C)c1N | 44.6 | 16.1 | 22.1 | 15.1 | 12.5 | 13.8 | 49.67 | 40.12 | 9.1 | 47.44 | 11.8 | 15.8 | 12.1 | 98 (≈ 265 µM) | 79 (≈ 213 µM) | 18.8 | 16.5 | 18.7 | 43.59 | 42.48 | zone of inhibition at 100 µg/mL [21]: 21.5 mm; IC50 [22]: 97 µg/mL (≈ 262 µM); zone of inhibition at 50 µg/mL [23]: 13.1 mm; zone of inhibition at 25 µg/mL [24]: 9.67 mm; Time [25]: 47.38 min; zone of inhibition at 25 µg/mL [26]: 12.9 mm; zone of inhibition at 50 µg/mL [27]: 12.2 mm; zone of inhibition at 50 µg/mL [28]: 12.7 mm; IC50 [29]: 109 µg/mL (≈ 294 µM) |
